Experimental data as given in publication PMC6447837 (Cancer Science, 2019).

Experiments:
Aspc‐1 cells [1] = assay: Colony formation assay; assay type: cell-based, human; conditions: 14 days
Summary of the method: (§1)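 Cells were seeded at 5000-8000 per well and treated with test compound the next day, from DMSO stocks diluted in medium. Medium with vehicle or compound was replaced every 4 days. Cells were then methanol-fixed and crystal violet-stained. Colonies of more than 50 cells were counted under an inverted microscope and expressed as a percentage of colony numbers. Mean of n = 3, with SD.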

SW1990 = assay: MTT antiviability assay; assay type: cell-based; conditions: Homo sapiens, SW1990, 72 h
KG‐1a = assay: MTT antiviability assay; assay type: cell-based; conditions: Homo sapiens, 72 h
Bxpc‐3 cells [2] = assay: Annexin V/PI apoptosis assay; assay type: cell-based, human; conditions: 24 hours
Summary of the method: (§2)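 Cells were treated with a range of concentrations for 24 hours, washed with PBS, then stained with annexin V‑FITC and propidium iodide for 15 minutes in the dark. […] Early (annexin V) and late (PI) apoptotic cells are reported as percentages, mean of n = 3 with SD.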

Src [3] = assay: Immunohistochemistry of xenograft tumor tissues; assay type: in vivo, NOD‐SCID mice; conditions: Aspc‐1 and Bxpc‐3 models; LY‐1816 and dasatinib 40 mg/kg/d p.o., gemcitabine 80 mg/kg/wk; IHC
Bxpc‐3 cells [4] = assay: Transwell invasion assay; assay type: cell-based, human
Summary of the method: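 Inserts were precoated with polymerized collagen type I. Cells were seeded on the insert bottom in serum‑free medium with serial dilutions of test compound or vehicle, with 10% FBS medium in the lower chamber. After one day, cells were stained with calcein‑AM and optical sections taken at 10‑μm intervals. Invasion was scored as cells moving >20 μm into collagen; n = 3, mean with SD.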

NCI‐N87 = assay: MTT antiviability assay; assay type: cell-based; conditions: Homo sapiens, NCI-N87, 72 h
RAMOS = conditions: Lymphoma, ref Zhang et al (2016) 35; cited from earlier work
HCC1937 = conditions: HCC1937, Triple negative breast cancer; mean ± SD; ref Zhang et al (2016) 35; cited from earlier work
cleaved caspase‐3 = assay: Immunohistochemistry of xenograft tumor tissues; assay type: in vivo, NOD‐SCID mice; conditions: xenograft models; LY‐1816 40 mg/kg/d p.o., gemcitabine 80 mg/kg/wk; IHC
Summary of the method: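 Aspc‑1 or Bxpc‑3 s.c. tumors in NOD‑SCID mice were dosed p.o. daily from about 200 mm³, with vehicle controls. At study end, tumors were resected. Frozen sections were immunostained and imaged by light microscopy, and cleaved caspase‑3‑positive cells were counted.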

STAT3 = assay: Western blot, STAT3 phosphorylation; assay type: cell-based, human; conditions: Aspc‐1 and Bxpc‐3 cells, 12 hours
Summary of the method: (§3)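 Aspc-1 and Bxpc-3 cells were grown overnight in complete medium and treated with test compound for 12 h. Cells were lysed in RIPA buffer and protein was quantified. Lysates were run on SDS-PAGE and transferred to PVDF, then blocked 2 h in TBS-T with 5% non-fat milk. Blots were probed for pAKT Ser473, pERK Thr202/Tyr204, pSTAT3 Tyr705, the matching total proteins and β-actin. Detection was by enhanced chemiluminescence.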

Capan‐2 = assay: MTT antiviability assay; assay type: cell-based; conditions: Homo sapiens, Capan-2, 72 h
HPAC = assay: MTT antiviability assay; assay type: cell-based; conditions: Homo sapiens, 72 h
DU145 = conditions: DU145, Prostate carcinoma; ref Zhang et al (2016) 35; cited from earlier work
Aspc‐1 = assay: MTT antiviability assay; assay type: cell-based; conditions: Homo sapiens, ASPC1, 72 h
Aspc‐1 cells [5] = assay: Annexin V/PI apoptosis assay; assay type: cell-based, human; conditions: 24 hours
Summary of the method: as §2

Aspc‐1 cells [6] = assay: EdU incorporation; assay type: cell-based, human; conditions: 24 hours
Summary of the method: (§4)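 Cells were seeded overnight at 5000-8000 per well in 96-well plates, then exposed to test compound for 24 h. Cells were then incubated with EdU followed by Hoechst, using a commercial kit per manufacturer's instructions. EdU marks proliferating cells and Hoechst marks nuclei. The read-out was the percentage of EdU-positive cells, as mean of n = 3 with SD.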

Bxpc‐3 cells [7] = assay: Colony formation assay; assay type: cell-based, human; conditions: 18 days
Summary of the method: as §1

Bxpc‐3 cells [8] = assay: EdU incorporation; assay type: cell-based, human; conditions: 24 hours
Summary of the method: as §4

ERK = assay: Western blot, ERK phosphorylation; assay type: cell-based, human; conditions: Aspc‐1 and Bxpc‐3 cells, 12 hours
Summary of the method: as §3

MDA‐MB‐436 = assay: MTT antiviability assay; assay type: cell-based; conditions: Homo sapiens, MDA-MB-436, 72 h
MCF‐7 = assay: MTT antiviability assay; assay type: cell-based; conditions: Homo sapiens, MCF7, 72 h
205 other kinases = assay: Radiometric kinase assay, remaining panel; assay type: biochemical, human; conditions: 205 other kinases of the panel; did not show activity
Src [9] = biological target: Src (Homo sapiens, UniProt P12931); assay type: cell-based; conditions: 12 hours, western blot
Src (Homo sapiens, UniProt P12931), sequence (P12931 whole entry): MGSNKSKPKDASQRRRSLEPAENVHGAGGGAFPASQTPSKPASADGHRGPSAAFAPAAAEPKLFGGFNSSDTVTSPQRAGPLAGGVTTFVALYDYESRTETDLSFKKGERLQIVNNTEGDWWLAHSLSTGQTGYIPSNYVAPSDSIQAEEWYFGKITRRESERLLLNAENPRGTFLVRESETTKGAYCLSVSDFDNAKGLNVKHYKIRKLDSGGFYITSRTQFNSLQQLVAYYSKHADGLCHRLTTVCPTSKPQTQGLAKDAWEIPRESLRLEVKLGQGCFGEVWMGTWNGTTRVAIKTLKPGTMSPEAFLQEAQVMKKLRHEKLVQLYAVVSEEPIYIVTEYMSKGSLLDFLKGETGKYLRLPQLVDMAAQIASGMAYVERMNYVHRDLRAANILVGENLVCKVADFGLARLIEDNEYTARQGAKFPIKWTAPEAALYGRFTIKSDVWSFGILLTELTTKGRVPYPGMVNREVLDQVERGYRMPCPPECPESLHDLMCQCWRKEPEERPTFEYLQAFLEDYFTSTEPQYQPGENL

A375 = assay: MTT antiviability assay; assay type: cell-based; conditions: Homo sapiens, A-375, 72 h
plc/prf/5 = conditions: plc/prf/5, Hepatocarcinoma; ref Zhang et al (2016) 35; cited from earlier work
PC‐9 = conditions: PC‐9, Lung cancer; mean ± SD; ref Zhang et al (2016) 35; cited from earlier work
[10] = test system: Miapaca‐2 metastatic model; assay: Experimental metastasis assay; assay type: in vivo, NOD‐SCID mice; conditions: 40 mg/kg/d
Summary of the method: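 Miapaca‑2 cells (5 × 10⁶) were injected into the tail vein of 5‑ to 6‑week‑old female NOD‑SCID mice. Mice were randomized immediately into 5 groups of 6 and given test compound p.o. at 20 or 40 mg/kg, comparators, or vehicle. […] Kaplan–Meier analysis used a log rank test against control.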

COLO‐205 = assay: MTT antiviability assay; assay type: cell-based; conditions: Homo sapiens, COLO 205, 72 h
Fyn = Fyn (Homo sapiens, UniProt P06241); assay: Radiometric kinase IC50 assay; assay type: biochemical
Fyn, sequence (P06241 whole entry): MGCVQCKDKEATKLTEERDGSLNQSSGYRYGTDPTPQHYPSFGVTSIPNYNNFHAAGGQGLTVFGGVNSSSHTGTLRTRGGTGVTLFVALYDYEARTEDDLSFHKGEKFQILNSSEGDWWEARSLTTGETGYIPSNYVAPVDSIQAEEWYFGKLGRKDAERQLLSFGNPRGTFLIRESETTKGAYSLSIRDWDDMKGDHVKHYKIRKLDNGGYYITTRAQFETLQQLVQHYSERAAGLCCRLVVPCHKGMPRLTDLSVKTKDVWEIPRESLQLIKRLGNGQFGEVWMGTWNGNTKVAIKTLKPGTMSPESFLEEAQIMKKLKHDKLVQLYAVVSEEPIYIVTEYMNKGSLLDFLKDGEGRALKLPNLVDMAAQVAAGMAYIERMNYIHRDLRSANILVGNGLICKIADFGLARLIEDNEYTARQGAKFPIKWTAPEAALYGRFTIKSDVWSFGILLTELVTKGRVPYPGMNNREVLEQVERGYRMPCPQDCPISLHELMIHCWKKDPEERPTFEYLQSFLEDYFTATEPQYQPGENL

In the case of `Cc1ccc(NC(=O)c2ccc(C)c(C(F)(F)F)c2)cc1C#Cc1nn(C2CCC(O)CC2)c2ncnc(N)c12` (stereo not shown) [LY‐1816, N‐(3‐((4‐amino‐1‐(4‐hydroxycyclohexyl)‐1H‐pyrazolo[3,4‐d]pyrimidin‐3‐yl)ethynyl)‐4‐methylphenyl)‐4‐methyl‐3‐(trifluoromethyl)benzamide], the colony growth (Aspc‐1 cells [1]) is reported as “significantly inhibited the colony growth”, the IC50 (SW1990) is reported as 42 ± 53 nM and the IC50 (KG‐1a) is reported as over 10000 nM. The “apoptosis (annexin V and PI‐positive populations)” value (Bxpc‐3 cells [2]) was “significantly increased the annexin V and PI‐positive populations”, the “phosphorylation of Src in tumor tissues” value (Src [3]) was “evidently reduced the phosphorylation of Src and STAT3” and the cell invasion (Bxpc‐3 cells [4]) was “significantly suppressed the invasion”. For the same compound, the IC50 (NCI‐N87) was 147 ± 44 nM, the IC50 (RAMOS) was about 10000 nM and the IC50 (HCC1937) was 455 ± 87 nM. The “cleaved caspase‐3 stain in tumor tissues” value (cleaved caspase‐3) was “considerable ability to induce apoptosis”, the “phosphorylation of STAT3” value (STAT3) was “significantly inhibit STAT3 phosphorylation” and the IC50 (Capan‐2) was 97 ± 14 nM. The IC50 (HPAC) was 45 ± 4 nM, the IC50 (DU145) was over 10000 nM and the IC50 (Aspc‐1) was 54 ± 8 nM. For the same compound, the “apoptosis (annexin V and PI‐positive populations)” value (Aspc‐1 cells [5]) was “significantly increased the annexin V and PI‐positive populations”, the “DNA replication (EdU)” value (Aspc‐1 cells [6]) was “dose‐dependently suppress the DNA replication” and the colony growth (Bxpc‐3 cells [7]) was “significantly inhibited the colony growth”. The “DNA replication (EdU)” value (Bxpc‐3 cells [8]) was “dose‐dependently suppress the DNA replication”, the “phosphorylation of ERK” value (ERK) was “very weak or no impact on the phosphorylation of ERK and AKT” and the IC50 (MDA‐MB‐436) was over 10000 nM. The IC50 (MCF‐7) was over 10000 nM, the IC50 (205 other kinases) was over 10000 nM and the “phosphorylation of Src” value (Src [9]; 10 PDAC cell lines) was “potently inhibited the phosphorylation of Src”. For the same compound, the Src phosphorylation (Src [9]; HT29 and HCT116 cells) was “relatively weak potency”, the IC50 (A375) was 134 ± 2 nM and the IC50 (plc/prf/5) was about 10000 nM. For the same compound, the IC50 (PC‐9) was 152 ± 41 nM, the “mice alive at day 105” value [10] was 33% and the IC50 (COLO‐205) was 17 ± 1 nM. It also gave an IC50 (Fyn) of 6 nM.
